The source made the active and inactive calls. No cut-off for these calls is given here.
Legend:
[1] = test system: Leishmania donovani; assay: Effect on total membrane sterol composition in Leishmania donovani LV9 promastigotes assessed by measuring 14-alpha-Methylcholesta-5,7,24-trien-3beta-ol content at 10 uM; type: functional
Procedure, shortened: (§1)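 LV9 promastigotes (wild type, 26°C, 1 liter shaken culture) were exposed to HePC for 48 h before harvest. Total membranes were extracted in dichloromethane-methanol 2:1 for 24 h at 4°C, then saponified with 30% KOH/methanol at 80°C for 2 h. Sterols were extracted into hexane, converted to TMS ethers with BSTFA (80°C, 1 h) and analysed by GC-MS with EI at 70 eV. Results are given as % total sterol, n = 3.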

[2] = test system: Leishmania donovani; assay: Effect on total membrane sterol composition in Leishmania donovani LV9 promastigotes assessed by measuring cholesta-5,7,24-trien-3beta-ol content at 10 uM; type: functional; procedure, shortened: as §1
[3] = test system: Leishmania donovani; assay: Effect on total membrane fatty acid composition in Leishmania donovani LV9 promastigotes assessed by measuring hexadecanoate fatty acid at 10 uM; type: functional
Procedure, shortened: (§2)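 Log-phase LV9 wild-type promastigotes were exposed to HePC for 48 h before harvest, in 1 liter of medium 199 at 26°C. Washed whole-cell pellets served as total membranes. Fatty acids were analysed by gas chromatography as methyl esters and expressed as % of total fatty acids (mean ± SD, n = 3).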

[4] = test system: Leishmania donovani; assay: Effect on total membrane sterol composition in Leishmania donovani LV9 promastigotes assessed by measuring 4-alpha,-14alpha-Dimethylergosta-8,24(24')-dien-3beta-ol content at 10 uM; type: functional; procedure, shortened: as §1
[5] = test system: Leishmania donovani; assay: Effect on total membrane sterol composition in Leishmania donovani LV9 promastigotes assessed by measuring ergosta-7,24(24')-dien-3beta-ol content at 10 uM; type: functional; procedure, shortened: as §1
[6] = test system: Leishmania donovani; assay: Effect on total membrane sterol composition in Leishmania donovani LV9 promastigotes assessed by measuring ergosterol content at 10 uM; type: functional; procedure, shortened: as §1
[7] = test system: Leishmania donovani; assay: Effect on total membrane fatty acid composition in Leishmania donovani LV9 promastigotes assessed by measuring 9-hexadecenoate fatty acid at 10 uM; type: functional; procedure, shortened: as §2
[8] = test system: Leishmania donovani; assay: Effect on total membrane sterol composition in Leishmania donovani LV9 promastigotes assessed by measuring 4,4alpha-Dimethylergosta-8,24(24')-dien-3beta-ol content at 10 uM; type: functional; procedure, shortened: as §1
[9] = test system: Leishmania donovani; assay: Effect on total membrane sterol composition in Leishmania donovani LV9 promastigotes assessed by measuring cholesterol content at 10 uM; type: functional; procedure, shortened: as §1
[10] = test system: Leishmania donovani; assay: Effect on phospholipid composition in HePC-resistant Leishmania donovani at 1 uM; type: functional, organism-based
Procedure, shortened: (§3)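 HePC-resistant L. donovani LV9 promastigotes were kept under 40 μM HePC in medium 199 with 10% inactivated FCS, HEPES, adenosine, hemin and gentamicin at 26°C in the dark, then exposed to added HePC. Cells were harvested in late log phase and washed in cold TBS. Lipids from total and plasma-membrane-enriched fractions were extracted with chloroform/methanol. Phospholipids were quantified by HPLC on a PVA-sil column with evaporative light scattering detection.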

[11] = test system: Leishmania donovani; assay: Effect on total membrane sterol composition in Leishmania donovani LV9 promastigotes assessed by measuring ergosta-7,22-dien-3beta-ol content at 10 uM; type: functional; procedure, shortened: as §1
[12] = test system: Leishmania donovani; assay: Effect on total membrane sterol composition in Leishmania donovani LV9 promastigotes assessed by measuring 4-alpha,14alpha-Dimethylcholesta-8,24-dien-3beta-ol content at 10 uM; type: functional; procedure, shortened: as §1
[13] = test system: Leishmania donovani; assay: Effect on phospholipid composition in HePC-resistant Leishmania donovani at 10 uM; type: functional, organism-based; procedure, shortened: as §3
[14] = test system: Leishmania donovani; assay: Effect on total membrane sterol composition in Leishmania donovani LV9 promastigotes assessed by measuring 14-alpha-Methylergosta-5,7,24(24')-trien-3beta-ol content at 10 uM; type: functional; procedure, shortened: as §1
[15] = test system: Leishmania donovani; assay: Effect on total membrane sterol composition in Leishmania donovani LV9 promastigotes assessed by measuring ergosta-5,7,24(24')-trien-3beta-ol content at 10 uM; type: functional; procedure, shortened: as §1
[16] = test system: Leishmania donovani; assay: Effect on total membrane phospholipid composition in wild type Leishmania donovani LV9 assessed as decrease in phosphatidyl choline at 10 uM after 48 hrs; type: functional; parameters: scale not given: the % may be the effect or the level left
Procedure, shortened: (§4)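 Wild-type LV9 promastigotes were cultured in 1 liter of supplemented medium 199 at 26°C with shaking. HePC (aqueous) was added 48 h before harvest at late log phase. After TBS washes, the whole-cell pellet was taken as total membranes. Lipids were extracted with chloroform/methanol and phospholipids profiled by HPLC on a PVA-sil column with evaporative light-scattering detection. n = 3.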

[17] = test system: Leishmania donovani; assay: Effect on total membrane sterol composition in Leishmania donovani LV9 promastigotes assessed by measuring ergosta-5,7,22,24(24')-tetraen-3beta-ol content at 10 uM; type: functional; procedure, shortened: as §1
[18] = test system: Leishmania donovani; assay: Effect on total membrane sterol composition in Leishmania donovani LV9 promastigotes assessed by measuring 24-Methylenedihydrolanosterol content at 10 uM; type: functional; parameters: scale not given: the % may be the effect or the level left; procedure, shortened: as §1
[19] = test system: Leishmania donovani; assay: Effect on total membrane fatty acid composition in Leishmania donovani LV9 promastigotes assessed by measuring tetradecanoate fatty acid at 10 uM; type: functional; procedure, shortened: as §2
[20] = test system: Leishmania donovani; assay: Effect on plasma membrane phospholipid composition in wild type Leishmania donovani LV9 assessed as increase in phosphatidyl ethanolamine at 10 uM after 48 hrs; type: functional
Procedure, shortened: (§5)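 Wild-type LV9 promastigotes grown at 26°C with shaking, starting at 10^6/ml in 1 liter of medium 199 with 10% FCS. HePC in aqueous solution was added 48 h before harvest at late log phase. Cells were washed in TBS and lysed by freeze-thaw; a 2,100 × g pellet gave the plasma membrane-enriched fraction. Lipids were extracted with chloroform/methanol and phospholipids analysed by HPLC (PVA-sil column, light-scattering detection). n = 3.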

[21] = test system: Leishmania donovani; assay: Effect on total membrane fatty acid composition in Leishmania donovani LV9 promastigotes assessed by measuring 9-octadecenoate fatty acid at 10 uM; type: functional; procedure, shortened: as §2
[22] = test system: Leishmania donovani; assay: Effect on total membrane phospholipid composition in wild type Leishmania donovani LV9 assessed as increase in phosphatidyl ethanolamine at 10 uM after 48 hrs; type: functional; procedure, shortened: as §4
[23] = test system: Leishmania donovani; assay: Effect on total membrane fatty acid composition in Leishmania donovani LV9 promastigotes assessed by measuring dodecanoate fatty acid at 10 uM; type: functional; procedure, shortened: as §2
[24] = test system: Leishmania donovani; assay: Effect on total membrane fatty acid composition in Leishmania donovani LV9 promastigotes assessed as decrease in C16 fatty acid content at 10 uM; type: functional; parameters: scale not given: the % may be the effect or the level left; procedure, shortened: as §2
[25] = test system: Leishmania donovani; assay: Effect on total membrane sterol composition in Leishmania donovani LV9 promastigotes assessed by measuring 14-alpha-Methylergosta-8,24(24')-dien-3beta-ol content at 10 uM; type: functional; procedure, shortened: as §1
[26] = test system: Leishmania donovani; assay: Effect on total membrane sterol composition in Leishmania donovani LV9 promastigotes assessed by measuring stigmasta-7,24(24')-dien-3beta-ol content at 10 uM; type: functional; procedure, shortened: as §1
[27] = test system: Leishmania donovani; assay: Effect on total membrane fatty acid composition in Leishmania donovani LV9 promastigotes assessed by measuring octadecanoate fatty acid at 10 uM; type: functional; procedure, shortened: as §2
[28] = test system: Leishmania donovani; assay: Growth inhibition of wild type Leishmania donovani LV9 at 10 uM after 48 hrs; type: functional; conditions: LV9, 48 h
Procedure, shortened: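 Promastigotes were grown in medium 199 with 10% heat-inactivated FCS, HEPES, adenosine, hemin and gentamicin at 26°C in the dark. HePC was tested at 20, 10, 5, 2.5 and 1.25 μM. Cells were counted microscopically at 24, 48 and 72 h. n = 3.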

[29] = test system: Leishmania donovani; assay: Effect on total membrane sterol composition in Leishmania donovani LV9 promastigotes assessed by measuring 14-alpha-Methylcholesta-8,24-dien-3beta-ol content at 10 uM; type: functional; procedure, shortened: as §1
[30] = test system: Leishmania donovani; assay: Effect on total membrane sterol composition in Leishmania donovani LV9 promastigotes assessed by measuring total C24 alkyl sterol content at 10 uM; type: functional; procedure, shortened: as §1
[31] = test system: Leishmania donovani; assay: Effect on total membrane fatty acid composition in Leishmania donovani LV9 promastigotes assessed by measuring unsaturated fatty acids at 10 uM; type: functional; procedure, shortened: as §2
[32] = test system: Leishmania donovani; assay: Effect on total membrane sterol composition in Leishmania donovani LV9 promastigotes assessed as reduction in total C24 alkyl sterol content; type: functional; parameters: scale not given: the % may be the effect or the level left; procedure, shortened: as §1
[33] = test system: Leishmania donovani; assay: Effect on plasma membrane phospholipid composition in wild type Leishmania donovani LV9 assessed as decrease in phosphatidyl choline at 10 uM after 48 hrs; type: functional; parameters: scale not given: the % may be the effect or the level left; procedure, shortened: as §5
[34] = test system: Leishmania donovani; assay: Effect on total membrane sterol composition in Leishmania donovani LV9 promastigotes assessed by measuring 4,4alpha-Dimethylcholesta-8,24-dien-3beta-ol content at 10 uM; type: functional; procedure, shortened: as §1

CCCCCCCCCCCCCCCCOP(=O)([O-])OCC[N+](C)(C)C [MILTEFOSINE]
Activity [1]: 0.1%
Activity [2]: 3.2%
Activity [3]: 4.8%
Activity [4]: 0.2%
Activity [5]: 0.4%
Activity [6]: 26.3%
Activity [7]: 1.56%
Activity [8]: 0.7%
Activity [9]: 61.2%
Activity [10]: inactive
Activity [11]: 0.2%
Activity [12]: 0.2%
Activity [13]: inactive
Activity [14]: 0.3%
Activity [15]: 5.1%
Activity [16]: 42%
Activity [17]: 1.6%
Activity [18]: 1.4%
Activity [19]: 3.85%
Activity [20]: 25%
Activity [21]: 34.22%
Activity [22]: 19%
Activity [23]: 1.84%
Activity [24]: 41%
Activity [25]: 0.3%
Activity [26]: 0.3%
Activity [27]: 22.33%
inhibition at 10 µM [28]: 66%
Activity [29]: 0.2%
Activity [30]: 36.6%
Activity [31]: 52%
Activity [32]: 43%
Activity [33]: 47%
Activity [34]: 0.2%

Source: ChEMBL document CHEMBL1147093, “Miltefosine affects lipid metabolism in Leishmania donovani promastigotes” (2007)
